Assay outcomes (PubChem)
Myeloid diff MLP = induction of myeloid progenitor differentiation, primary screen, cell-based, flow cytometry, MLPCN library. ER-HoxA9 myeloid progenitors, lysozyme-GFP differentiation. calls only at 10 µM. 360,000 compounds, 1% hits;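 active means normalized GFP-positive differentiation at or above the plate's own cutoff, the solvent-only control mean plus 3 SD; inconclusive means no clear call, values can overlap the other calls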;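 further: cells exposed to compound for four days before flow analysis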
PP5 inh = PP5 phosphatase inhibitors, primary screen, biochemical, fluorescence; Serine/threonine-protein phosphatase 5 (Homo sapiens), P53041; purified PP5c, OMFP substrate fluorescence; inhibition, % at 6.7 µM; 320,000 compounds, 0.18% hits; AID 1987, 2009;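 active means inhibition above the campaign's mean inhibition across all tested compounds plus 3 SD, cut at about 9.5% in these data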
Target sequence (P53041 whole entry, looked up): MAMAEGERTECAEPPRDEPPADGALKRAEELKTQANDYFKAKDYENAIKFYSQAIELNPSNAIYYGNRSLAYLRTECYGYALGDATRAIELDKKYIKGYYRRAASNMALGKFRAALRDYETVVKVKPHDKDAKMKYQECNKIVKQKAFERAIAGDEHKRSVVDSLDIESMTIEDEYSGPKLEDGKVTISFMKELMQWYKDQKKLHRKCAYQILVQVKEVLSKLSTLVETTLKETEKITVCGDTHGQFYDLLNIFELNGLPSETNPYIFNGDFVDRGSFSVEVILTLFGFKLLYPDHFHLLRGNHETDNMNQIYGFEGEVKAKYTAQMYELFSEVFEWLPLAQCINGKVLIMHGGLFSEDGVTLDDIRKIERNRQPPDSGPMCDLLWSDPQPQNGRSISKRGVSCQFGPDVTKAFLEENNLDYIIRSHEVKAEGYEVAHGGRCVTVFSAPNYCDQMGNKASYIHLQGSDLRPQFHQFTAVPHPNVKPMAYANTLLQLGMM
PP1 counter = PP1-alpha phosphatase inhibitors, primary screen, counter-screen for PP5 inhibitor project, biochemical, fluorescence, OMFP substrate, single point. purified PP1alpha. 320,000 compounds, 0.9% hits. Serine/threonine-protein phosphatase PP1-alpha catalytic subunit (Homo sapiens), P62136. AID 2235, 2010. inhibition, % at 6.7 µM;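 active means inhibition above the mean inhibition of all tested compounds plus 3 SD, computed separately for each screening campaign, cut at about 15% in these data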
CTSL1 counter = Fasciola hepatica cathepsin L1 inhibitors, primary screen, counter-screen for PFM18AAP inhibitor project, biochemical, QFRET, fluorogenic peptide substrate; recombinant F. hepatica cathepsin L1, Z-Leu-Arg-MCA fluorescence; inhibition, % at 5.96 µM; 300,000 compounds, 0.49% hits; AID 1906, 2009;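 active means inhibition above the mean of all tested compounds plus 3 SD, set per screening campaign, cut at about 17% in these data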
NadD inh = inhibitors of S. aureus NadD, primary screen, biochemical, colorimetric, uHTS; purified NadD enzyme, colorimetric absorbance read-out; inhibition, % at 20 µM; 360,000 compounds, 0.78% hits; in the data active means inhibition above about 26%
core dimer inh = inhibitors of HCV core protein dimerization, primary screen, biochemical, TR-FRET, high-throughput; TR-FRET GST/Flag-core106 dimerization, 1536-well; inhibition, % at 5 µM; 300,000 compounds, 0.33% hits; AID 1899, 2009;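 active means inhibition above the mean of all tested compounds plus 3 SD, set per screening campaign, cut at about 45% in these data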
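System: GST/Flag-tagged HCV core106 proteins. Incubation: compound-protein-antibody incubation 4 h at 22.5 °C. Technique: HTRF with 340 nm excitation, 617/671 nm emission. Medium: KF-containing HEPES buffer, pH 7.45, DTT, CHAPS, BSA. Read-out: inhibition (%) from 671 over 617 nm ratio. Also added: Eu(K)-anti-GST 90 ng/mL plus XL665-anti-Flag 1 µg/mL.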
NadD conf = inhibitors of S. aureus NadD, confirmation, biochemical, colorimetric, single concentration. shares compounds with NadD inh. purified S. aureus NadD, colorimetric enzyme assay. inhibition, % at 20 µM. 2,000 compounds, 13% hits. AID 624309, 2012; in the data active means inhibition mostly above about 42%, no sharp cut-off; inactive means mostly below about 42%
Hits are given with their value; . = inactive; ? = inconclusive; / = no result given. In the library only some 3.1% were active in any assay of this set; here they are far more common.

SMILES | Myeloid diff MLP | PP5 inh | PP1 counter | CTSL1 counter | NadD inh | core dimer inh | NadD conf
Cc1cc(C)cc(N(CC(=O)NC(C)(C)C)C(=O)CCC(=O)Nc2ccccn2)c1 | . | . | . | . | . | . | /
Oc1ccc(C[C@H]2CNC(=S)N2CC2CCCN2C[C@H](Cc2ccccc2)N2C[C@H](Cc3ccc(O)cc3)N(CCc3ccccc3)C2=S)cc1 (stereo partly drawn) | . | / | / | / | 53 | / | 58
N#Cc1c(OCC(=O)c2ccccc2)nc2c(c1-c1ccco1)CCc1ccccc1-2 | . | . | . | . | 32 | . | .
Cc1ccc(-c2cc(C(=O)Nc3ccc(S(=O)(=O)Nc4cc(C)on4)cc3)c3ccccc3n2)c(C)c1 | . | . | . | . | 43 | . | 65
O=C(Cc1ccccc1F)N1CCN(S(=O)(=O)c2ccc(Cl)cc2)CC1 | . | . | . | / | . | / | /
Cc1cc(-c2ccc(C(C)C)c(S(=O)(=O)NCCN3CCC(C)CC3)c2)on1 | . | . | . | . | . | . | /
Cc1cccc(NCc2ccc(O)c3ncccc23)c1 | . | . | . | . | 37 | . | .
CCN(C(=O)CSc1nnc(-c2ccccc2OC)n1N)c1c(N)n(Cc2ccccc2)c(=O)[nH]c1=O | . | / | / | / | . | / | /
Cc1ccc(S(=O)(=O)N(C)C)cc1NC(=O)COC(=O)Cc1ccccc1F | . | . | . | . | . | . | /
CCc1ccc(S(=O)(=O)N2CCCC(N3CCN(c4ccc(OC)cc4)CC3)C2)cc1 (stereo not drawn) | . | . | . | . | . | . | /
CCc1ccc(C2=NNC(=Nc3cccc(S(=O)(=O)N(C)C)c3)SC2)cc1 | . | . | . | . | 34 | . | .
COc1cc(NC(=O)COc2ccc(Cl)cc2)ccc1NC(=O)C(C)C | . | . | . | . | . | . | /
Cc1cc(C)nc(NS(=O)(=O)c2ccc(NC(=O)c3cc(-c4ccccc4)nc4ccccc34)cc2)n1 | . | . | . | . | . | . | /
CCOc1c(C)cnc2c1c(=O)n(Cc1ccccc1F)c(=O)n2C | . | . | . | . | . | . | /
CCOc1ccc(C(=O)N/N=C/c2ccc(-c3ccc(S(=O)(=O)Nc4ncccn4)cc3)o2)cc1 | . | . | . | . | 33 | . | 53
CC(C)C[C@H]1CNC(=S)N1CC1CCCN1C[C@H](Cc1ccccc1)N1C[C@H](Cc2ccc(O)cc2)N(CC2CCCCCC2)C1=S (stereo partly drawn) | . | / | / | / | 32 | / | .
COc1cc(NC(=O)COc2ccc(Cl)cc2)ccc1-c1cc2ccccc2oc1=O | . | . | . | . | 38 | . | .
N[C@@H](Cc1ccccc1)c1nnc(SCc2ccccc2Cl)o1 | . | . | . | . | . | . | /
COc1ccc(/C=N/NC(=O)c2nc(-c3ccccc3)cc(-c3ccccc3)n2)cc1 | . | . | . | . | 39 | . | .
c1ccn2cc(-c3ccc4c(c3)OCO4)cc2c1 | . | . | . | . | 29 | . | .
CC1(C)Cc2c(sc(NC(=O)C(=O)NCC3CCCO3)c2C(N)=O)CO1 (stereo not drawn) | . | . | . | . | . | . | /
COc1ccccc1N1CSC2=C(C#N)C(c3ccc(SC)cc3)CC(=O)N2C1 (stereo not drawn) | . | . | . | . | 35 | . | .
Cc1c(C(=O)N/N=C/c2ccc(-c3ccccc3[N+](=O)[O-])o2)sc(N)c1C#N | . | . | . | . | 36 | . | .
O=C/C(=C\Nc1ccc(Cl)cn1)c1nc2cc(Cl)ccc2o1 | . | . | . | . | 38 | . | .
COc1ccccc1CNC(=O)CSc1ccc(C(=O)Nc2ccccc2OC)cc1[N+](=O)[O-] | . | . | . | . | . | . | /
SMILES | Myeloid diff MLP | PP5 inh | PP1 counter | CTSL1 counter | NadD inh | core dimer inh | NadD conf
CC(C)Cn1c(=O)c2ccccc2n2c(CCC(=O)O)nnc12 | . | . | . | . | . | . | /
Cc1nn(-c2ccccc2)c2c1C(c1ccc([N+](=O)[O-])cc1)N1C(=N2)C(=O)Nc2ccccc21 (stereo not drawn) | . | . | . | . | . | . | /
O=C(COC(=O)/C=C/c1ccc(OC(F)F)cc1)Nc1ccc(N2CCOCC2)cc1 | . | . | . | . | . | . | /
Cc1nn(-c2ccccc2)c(C)c1NC(=O)COC(=O)c1ccc(Cl)c(S(N)(=O)=O)c1 | . | . | . | . | . | . | /
O=[N+]([O-])c1ccc(O)c(-c2nc(-c3ccccc3)c(-c3cccs3)[nH]2)c1 | . | . | . | . | 34 | . | .
CC(C)(C)c1ccc(C(=O)N/C(=C\c2cccc([N+](=O)[O-])c2)C(=O)Nc2cccc(C(=O)O)c2)cc1 | . | . | . | . | 31 | . | .
O=C(CNC(=O)c1ccccc1Br)Nc1cccc(S(=O)(=O)Nc2ccccc2Cl)c1 | . | / | / | / | . | / | /
CCOc1ccc2nc(SCC(=O)NC(=O)NCc3ccco3)sc2c1 | . | . | . | . | . | . | /
Cc1ccc(C(=O)NCC(=O)OC2CCCCC2=O)cc1C (stereo not drawn) | . | / | / | / | . | / | /
CC1(C)Cc2cccc(OCC(=O)N3CCN(c4ccccc4F)CC3)c2O1 | . | . | . | . | . | . | /
Oc1ccc(C[C@H]2CNC(=S)N2C[C@H]2CCCN2C[C@H](Cc2ccccc2)N2C[C@H](Cc3ccccc3)N(CC3CCCCC3)C2=S)cc1 | . | / | / | / | 39 | / | .
CC(C)C(NC(=O)c1c(F)cccc1F)C(=O)N1CCN(c2ccccc2F)CC1 (stereo not drawn) | . | . | . | . | . | . | /
CN1CCN(S(=O)(=O)c2ccc3ccccc3c2)CC1 | . | . | . | . | . | . | /
CCN1CCc2c(sc3c2c(NCc2ccco2)nc2nnnn23)C1 | . | . | . | . | 38 | . | .
Cc1ccc(-c2csc3ncnc(SCc4ccc(C(=O)O)cc4)c23)cc1 | . | . | 16 | . | 32 | . | .
